Experimental data published in ChEMBL document CHEMBL5724801, “EUbOPEN Chemogenomics Library - Multiplex” (2024).
Where “and” joins values, the source holds several entries; their conditions need not be identical. Identical values can stand only once.

Tested on: HEK-293T
Assay: Multiplex assay against HEK293T
Type: toxicity, cell-based
Conditions: human
Outline: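 Imaging took place on a CQ1 microscope at 37°C and 5% CO2 once compound had been added to live cells stained at seeding with Hoechst33342, BioTracker Green Microtubule Cytoskeleton Dye, MitoTracker Red and Annexin V Alexa Fluor 680. CellPathfinder machine-learning gating classed cells as Hoechst high-intensity objects or normal cells, classed normal cells as having healthy, pyknosed or fragmented nuclei, and classed pyknosed cells as mitotic or apoptotic. Tubulin, mitochondrial-mass and membrane-permeability phenotypes are per cents of the healthy-nucleus cells.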

[1] = 12 h, 1 µM, compound concentration 1 uM
[2] = 12 h, 10 µM, compound concentration 10 uM
[3] = 24 h, 1 µM, compound concentration 1 uM
[4] = 24 h, 10 µM, compound concentration 10 uM
[5] = 48 h, 1 µM, compound concentration 1 uM
[6] = 48 h, 10 µM, compound concentration 10 uM

For `O=C(O)CCC/C=C\CC1C(O)CC(O)C1/C=C/C(O)COc1cccc(Cl)c1` (stereo unspecified) [CLOPROSTENOL], the “Population Apoptotic (%)” value [1] was 31% and 40%, the “Population Fragmented Nuclei (%)” value [1] was 7% and 6% and the “Population Healthy Nuclei (%)” value [1] was 81% and 80%. For the same compound, the “Population Hoechst High Intensity Objects (%)” value [1] was 9% and 7%, the “Population Membrane Permeable-Phenotype (%)” value [1] was 0% and the “Population Mitochondria Different-Phenotype (%)” value [1] was 44% and 56%. The “Population Mitotic Cells (%)” value [1] was 68% and 59%, the “Population Normal (%)” value [1] was 90% and 92% and the “Population Pyknosed Nuclei (%)” value [1] was 10% and 13%. The “Population Tubulin-Different-Phenotype (%)” value [1] was 35% and 23%, the “Total Cell Count” value [1] was 458 and 341 and the “Population Apoptotic (%)” value [2] was 45% and 51%. The “Population Fragmented Nuclei (%)” value [2] was 7% and 8%, the “Population Healthy Nuclei (%)” value [2] was 77% and the “Population Hoechst High Intensity Objects (%)” value [2] was 6% and 13%. For the same compound, the “Population Membrane Permeable-Phenotype (%)” value [2] was 0%, the “Population Mitochondria Different-Phenotype (%)” value [2] was 63% and 68% and the “Population Mitotic Cells (%)” value [2] was 54% and 48%. The “Population Normal (%)” value [2] was 93% and 86%, the “Population Pyknosed Nuclei (%)” value [2] was 14% and the “Population Tubulin-Different-Phenotype (%)” value [2] was 41% and 37%. The “Total Cell Count” value [2] was 395 and 357, the “Population Apoptotic (%)” value [3] was 22% and 34% and the “Population Fragmented Nuclei (%)” value [3] was 11% and 7%. The “Population Healthy Nuclei (%)” value [3] was 76% and 83%, the “Population Hoechst High Intensity Objects (%)” value [3] was 7% and 5% and the “Population Membrane Permeable-Phenotype (%)” value [3] was 1% and 0%. The “Population Mitochondria Different-Phenotype (%)” value [3] was 25% and 37%, the “Population Mitotic Cells (%)” value [3] was 77% and 65% and the “Population Normal (%)” value [3] was 92% and 94%. The “Population Pyknosed Nuclei (%)” value [3] was 11% and 9%, the “Population Tubulin-Different-Phenotype (%)” value [3] was 28% and 16% and the “Total Cell Count” value [3] was 612 and 477. For the same compound, the “Population Apoptotic (%)” value [4] was 46%, the “Population Fragmented Nuclei (%)” value [4] was 10% and 12% and the “Population Healthy Nuclei (%)” value [4] was 78%. The “Population Hoechst High Intensity Objects (%)” value [4] was 7% and 11%, the “Population Membrane Permeable-Phenotype (%)” value [4] was 0% and the “Population Mitochondria Different-Phenotype (%)” value [4] was 46% and 55%. For the same compound, the “Population Mitotic Cells (%)” value [4] was 54% and 53%, the “Population Normal (%)” value [4] was 92% and 88% and the “Population Pyknosed Nuclei (%)” value [4] was 10% and 9%. The “Population Tubulin-Different-Phenotype (%)” value [4] was 35% and 31%, the “Total Cell Count” value [4] was 490 and 483 and the “Population Apoptotic (%)” value [5] was 20% and 28%. The “Population Fragmented Nuclei (%)” value [5] was 15% and 13%, the “Population Healthy Nuclei (%)” value [5] was 77% and 81% and the “Population Hoechst High Intensity Objects (%)” value [5] was 4% and 5%. The “Population Membrane Permeable-Phenotype (%)” value [5] was 1%, the “Population Mitochondria Different-Phenotype (%)” value [5] was 15% and 20% and the “Population Mitotic Cells (%)” value [5] was 79% and 71%. For the same compound, the “Population Normal (%)” value [5] was 95% and 94%, the “Population Pyknosed Nuclei (%)” value [5] was 6% and 5% and the “Population Tubulin-Different-Phenotype (%)” value [5] was 15% and 11%. For the same compound, the “Total Cell Count” value [5] was 956 and 703, the “Population Apoptotic (%)” value [6] was 33% and 25% and the “Population Fragmented Nuclei (%)” value [6] was 16% and 18%. The “Population Healthy Nuclei (%)” value [6] was 76% and 75%, the “Population Hoechst High Intensity Objects (%)” value [6] was 7% and 6% and the “Population Membrane Permeable-Phenotype (%)” value [6] was 0% and 1%. For the same compound, the “Population Mitochondria Different-Phenotype (%)” value [6] was 32% and 25%, the “Population Mitotic Cells (%)” value [6] was 66% and 74% and the “Population Normal (%)” value [6] was 92% and 93%. The “Population Pyknosed Nuclei (%)” value [6] was 6% and 5%, the “Population Tubulin-Different-Phenotype (%)” value [6] was 18% and the “Total Cell Count” value [6] was 659 and 731.

With `CN(C)C(=O)Cn1cc(-c2ccc(-c3cncc4ccccc34)cc2)cn1` the “Population Apoptotic (%)” value [1] was 52% and 40%, the “Population Fragmented Nuclei (%)” value [1] was 5% and 4% and the “Population Healthy Nuclei (%)” value [1] was 81% and 80%. The “Population Hoechst High Intensity Objects (%)” value [1] was 7% and 2%, the “Population Membrane Permeable-Phenotype (%)” value [1] was 0% and the “Population Mitochondria Different-Phenotype (%)” value [1] was 50% and 58%. For the same compound, the “Population Mitotic Cells (%)” value [1] was 47% and 59%, the “Population Normal (%)” value [1] was 92% and 97% and the “Population Pyknosed Nuclei (%)” value [1] was 12% and 14%. For the same compound, the “Population Tubulin-Different-Phenotype (%)” value [1] was 35% and 23%, the “Total Cell Count” value [1] was 411 and 337 and the “Population Apoptotic (%)” value [2] was 48% and 69%. The “Population Fragmented Nuclei (%)” value [2] was 8%, the “Population Healthy Nuclei (%)” value [2] was 73% and 76% and the “Population Membrane Permeable-Phenotype (%)” value [2] was 0%. For the same compound, the “Population Mitochondria Different-Phenotype (%)” value [2] was 65% and 69%, the “Population Mitotic Cells (%)” value [2] was 51% and 30% and the “Population Normal (%)” value [2] was 93% and 80%. The “Population Pyknosed Nuclei (%)” value [2] was 17% and 15%, the “Population Tubulin-Different-Phenotype (%)” value [2] was 47% and 43% and the “Total Cell Count” value [2] was 264 and 321. The “Population Apoptotic (%)” value [3] was 47% and 40%, the “Population Fragmented Nuclei (%)” value [3] was 10% and 6% and the “Population Healthy Nuclei (%)” value [3] was 79% and 82%. The “Population Hoechst High Intensity Objects (%)” value [3] was 6% and 7%, the “Population Membrane Permeable-Phenotype (%)” value [3] was 0% and the “Population Mitochondria Different-Phenotype (%)” value [3] was 38% and 45%. For the same compound, the “Population Mitotic Cells (%)” value [3] was 52% and 60%, the “Population Normal (%)” value [3] was 93% and 92% and the “Population Pyknosed Nuclei (%)” value [3] was 10%. For the same compound, the “Population Tubulin-Different-Phenotype (%)” value [3] was 24% and 23%, the “Total Cell Count” value [3] was 498 and 355 and the “Population Apoptotic (%)” value [4] was 48% and 45%. For the same compound, the “Population Fragmented Nuclei (%)” value [4] was 9% and 10%, the “Population Healthy Nuclei (%)” value [4] was 75% and the “Population Hoechst High Intensity Objects (%)” value [4] was 6% and 14%. For the same compound, the “Population Membrane Permeable-Phenotype (%)” value [4] was 0%, the “Population Mitochondria Different-Phenotype (%)” value [4] was 65% and 53% and the “Population Mitotic Cells (%)” value [4] was 51% and 54%. For the same compound, the “Population Normal (%)” value [4] was 93% and 85%, the “Population Pyknosed Nuclei (%)” value [4] was 14% and 13% and the “Population Tubulin-Different-Phenotype (%)” value [4] was 44% and 30%. The “Total Cell Count” value [4] was 283 and 362, the “Population Apoptotic (%)” value [5] was 35% and 60% and the “Population Fragmented Nuclei (%)” value [5] was 19% and 11%. The “Population Healthy Nuclei (%)” value [5] was 74% and 82%, the “Population Hoechst High Intensity Objects (%)” value [5] was 8% and 5% and the “Population Membrane Permeable-Phenotype (%)” value [5] was 1% and 0%. The “Population Mitochondria Different-Phenotype (%)” value [5] was 40% and 32%, the “Population Mitotic Cells (%)” value [5] was 64% and 39% and the “Population Normal (%)” value [5] was 91% and 94%. The “Population Pyknosed Nuclei (%)” value [5] was 6% and 5%, the “Population Tubulin-Different-Phenotype (%)” value [5] was 25% and 17% and the “Total Cell Count” value [5] was 554 and 430. For the same compound, the “Population Apoptotic (%)” value [6] was 66% and 59%, the “Population Fragmented Nuclei (%)” value [6] was 23% and the “Population Healthy Nuclei (%)” value [6] was 63% and 70%. The “Population Hoechst High Intensity Objects (%)” value [6] was 11% and 8%, the “Population Membrane Permeable-Phenotype (%)” value [6] was 0% and the “Population Mitochondria Different-Phenotype (%)” value [6] was 56% and 43%. The “Population Mitotic Cells (%)” value [6] was 33% and 40%, the “Population Normal (%)” value [6] was 88% and 91% and the “Population Pyknosed Nuclei (%)” value [6] was 12% and 6%. The “Population Tubulin-Different-Phenotype (%)” value [6] was 30% and 23% and the “Total Cell Count” value [6] was 379 and 429.
